Data taken from article PMC7810150 (Journal of medicinal chemistry, 2020).
Read-outs that look alike come from different tables or passages of the source. Marks after values point to notes of the source that are not given here.

Columns and labels:
[1] = estimated from literature data, cited from earlier work
EWS-FLI1 and Sp1 mRNA = assay: TC32 xenograft tumor tissue mRNA analysis; type: in vivo, mice; conditions: tumors collected 6 h after the sixth dose, n = 3/group
Summary of the method: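 Three mice per group were taken from the q3dx8 IV xenograft study. Tumors were resected 6 h after the 6th dose, rinsed in sterile PBS, snap-frozen in liquid nitrogen and stored at −80 °C. Tissue was cut semifrozen and ground under liquid nitrogen. Total RNA was extracted in RLT lysis buffer with a silica-column kit.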

EWS-FLI1 = EWS-FLI1 (Homo sapiens, UniProt Q01543+Q01844); conditions: 10 μM, 6 h incubation, TC32 cells; DMSO control 48.9 °C
[2] = system: Sp1, VEGFA and BCL-2 mRNA; assay: Target gene mRNA expression by qRT-PCR in PC3 cells; type: cell-based; conditions: 6 h treatment
Summary of the method: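 PC3 cells, 300,000/well, were washed with DPBS at ~75% confluence (48–72 h). They were treated 6 h with test compound at 0, 100, 300, 1000 nM or mithramycin at 0, 30, 100, 300 nM. Cells were harvested by trypsin; RNA was isolated and cDNA made. qRT-PCR expression was calculated relative to GAPDH (ΔΔCt). Error bars are SEM of at least two biological replicates.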

[3] = system: EWS-FLI1 and NR0B1 protein; conditions: TC32 cells, 24 h, 10, 30 and 300 nM
EWS-FLI1 mRNA = assay: Target gene mRNA expression by qRT-PCR in TC32 cells; type: cell-based; conditions: 6 h incubation
Summary of the method: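 TC32 cells, 300,000/well, were DPBS-washed at ~75% confluence (48–72 h). They were exposed 6 h to test compound at 0, 30, 100, 300 nM or mithramycin at 0, 10, 30, 100 nM. After trypsin collection, RNA was isolated and reverse-transcribed. mRNA was quantified by qRT-PCR relative to GAPDH (ΔΔCt). SEM is from at least two biological replicates.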

TC32 tumors = assay: TC32 cell line xenograft efficacy in nu/nu mice; type: in vivo; conditions: for effect on survival (and tumor volume) / median survival: q3dx8 IV, MTMox32E […] mg/kg, MTM 1 mg/kg; for median survival: vehicle 22 days
Summary of the method: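 TC32 cells in 1:1 RPMI (no FBS)/Matrigel, 1.0 × 10^6 cells per 100 μL, injected subcutaneously into the flank of female athymic nu/nu mice. Mice with tumors of at least 50 mm3 (14–28 days post implantation) were randomized. Dosing was IV bolus in 5% Kolliphor EL/2% DMSO/93% saline. Tumor volume was measured every 3 days, with euthanasia at 20 mm tumor length. Tumor volume was compared at day 16 by one-way ANOVA; survival by log-rank (Holm-Sidak).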

TC32 Ewing sarcoma cells [4] = assay: 72 h growth inhibition; type: cell-based
CMV promoter = conditions: cited from earlier work
[5] = system: EWS-FLI1 transcriptional activity (NR0B1 promoter); assay: Luciferase reporter assay, NR0B1 promoter, in TC32 cells; type: cell-based; conditions: read-out: EC50, NR0B1-mediated luciferase expression; 12 h incubation
PC3 prostate cells = conditions: read-out: PC3 GI50, 72 h; cited from earlier work
[6] = system: EWS-FLI1 transcriptional activity (NR0B1 promoter); conditions: read-out: EC50 in a similar reporter cell line; cited from earlier work
TC32 Ewing sarcoma cells [7] = conditions: 72 h; cited from earlier work

Molecule: CO[C@@H]([C@@H]1Cc2cc3cc(O[C@H]4CC(O[C@H]5CC(O)[C@H](O)C(C)O5)[C@H](O)C(C)O4)c(C)c(O)c3c(O)c2C(=O)[C@H]1O[C@H]1CC(O[C@H]2CC(O[C@H]3CC(O)[C@H](O)C(C)O3)[C@@H](O)C(C)O2)[C@H](O)C(C)O1)[C@@H](O)C(C)=O (some centres unmarked) [EC-8042]
- clearance (CL/F) ([1]; IP, 24 mg/kg, CL/F): 7197^b mL/h/kg
- dose-normalized systemic exposure (AUC/D) ([1]; IP, 24 mg/kg): 202 kg·ng·h/mL/mg
- volume of distribution (Vd) ([1]; IP, 24 mg/kg): 11.259 L/kg

Molecule: CO[C@@H]([C@@H]1Cc2cc3cc(O[C@H]4C[C@@H](O[C@H]5C[C@@H](O)[C@H](O)[C@@H](C)O5)[C@H](O)[C@@H](C)O4)c(C)c(O)c3c(O)c2C(=O)[C@H]1O[C@H]1C[C@@H](O[C@H]2C[C@@H](O[C@H]3C[C@](C)(O)[C@H](O)[C@@H](C)O3)[C@@H](O)[C@@H](C)O2)[C@H](O)[C@@H](C)O1)[C@@H](O)C(C)=O [MTM SK]
- clearance (CL) ([1]; IV, 18 mg/kg): 43.17 mL/min/kg
- dose-normalized systemic exposure (AUC/D) ([1]; IV, 18 mg/kg): 386 kg·ng·h/mL/mg
- volume of distribution (Vd) ([1]; IV, 18 mg/kg): 0.857 L/kg

Molecule: (E)-3-(2′-{2-[(Methyl l-Phenylalanyl-l-tryptophanate)amino]-2-oxoethoxy}imino) MTM [MTMox32E]
- EWS-FLI1 and Sp1 mRNA levels in tumor (EWS-FLI1 and Sp1 mRNA): reduced mRNA levels of both EWS-FLI1 (p = 0.002) and Sp1 (p = 0.04)
- Tagg of EWS-FLI1 (EWS-FLI1): 51.7 °C
- Sp1, VEGFA and BCL-2 mRNA [2]: minimally affected Sp1, VEGFA, and BCL-2
- EWS-FLI1 protein levels [3]: did not affect the protein levels of EWS-FLI1
- NR0B1 protein expression [3]: greatly diminished the expression of NR0B1
- EWS-FLI1 mRNA levels (EWS-FLI1 mRNA): decreased EWS-FL1 mRNA levels in a concentration-dependent manner
- effect on survival (and tumor volume) (TC32 tumors): significant in comparison to control (p = 0.0001) and MTM (p = 0.0385)
- median survival (TC32 tumors): 38 days
- effect on survival (TC32 tumors; qMWFx2, 14 mg/kg): statistically significant improvement in survival over vehicle control group
- TC32 GI50 (TC32 Ewing sarcoma cells [4]): 79 nM

Molecule: mithramycin A [MTM]
- effect on cells expressing luciferase under the control of a CMV promoter (CMV promoter): had no effect
- EWS-FLI1 and Sp1 mRNA levels in tumor (EWS-FLI1 and Sp1 mRNA): reduced Sp1 mRNA levels (p = 0.003), but not EWS-FLI1
- EC50 [5]: 68 nM
- Sp1, VEGFA and BCL-2 mRNA [2]: minimally affected Sp1, VEGFA, and BCL-2
- GI50 (PC3 prostate cells): 83 nM
- EWS-FLI1 mRNA levels (EWS-FLI1 mRNA): decreased EWS-FL1 mRNA levels in a concentration-dependent manner
- effect on survival (and tumor volume) (TC32 tumors): not statistically different than the control group
- median survival (TC32 tumors): 31 days
- EC50 [6]: 5 to 100 nM
- TC32 GI50 (TC32 Ewing sarcoma cells [7]): 32 nM
